Results published in paper PMC6087492 (Bioorganic & medicinal chemistry, 2018).

Key:
[1] = target: T1, OXR1 (Homo sapiens, UniProt Q8N573); test: OXR1 degradation assay using western blot; type: cell-based; settings: 5 µM, 24 h, WI-38 IR-SCs and NCs
T1 sequence (Q8N573 1-874): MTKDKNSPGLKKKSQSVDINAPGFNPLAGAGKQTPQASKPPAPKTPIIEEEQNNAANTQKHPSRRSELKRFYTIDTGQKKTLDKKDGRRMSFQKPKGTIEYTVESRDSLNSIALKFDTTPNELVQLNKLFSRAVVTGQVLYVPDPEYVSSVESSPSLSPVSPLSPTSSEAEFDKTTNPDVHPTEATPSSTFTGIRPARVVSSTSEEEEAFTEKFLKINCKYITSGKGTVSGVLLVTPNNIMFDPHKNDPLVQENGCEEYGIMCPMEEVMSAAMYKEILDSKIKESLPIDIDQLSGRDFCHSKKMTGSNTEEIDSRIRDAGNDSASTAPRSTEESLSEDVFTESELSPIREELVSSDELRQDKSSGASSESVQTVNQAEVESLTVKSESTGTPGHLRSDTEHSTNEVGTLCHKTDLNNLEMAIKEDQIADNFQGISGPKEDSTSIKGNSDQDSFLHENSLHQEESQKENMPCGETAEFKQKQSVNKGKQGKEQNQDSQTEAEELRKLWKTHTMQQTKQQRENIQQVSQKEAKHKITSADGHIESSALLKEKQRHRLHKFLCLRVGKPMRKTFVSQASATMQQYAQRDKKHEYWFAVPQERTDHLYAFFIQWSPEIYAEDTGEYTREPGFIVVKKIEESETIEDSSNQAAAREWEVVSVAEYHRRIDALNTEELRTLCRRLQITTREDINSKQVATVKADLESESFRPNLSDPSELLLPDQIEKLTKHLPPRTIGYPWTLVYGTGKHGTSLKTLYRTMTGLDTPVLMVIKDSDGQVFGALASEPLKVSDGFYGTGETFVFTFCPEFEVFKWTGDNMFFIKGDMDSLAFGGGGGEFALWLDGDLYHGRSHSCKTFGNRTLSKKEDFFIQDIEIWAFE
Outline: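 Low-passage (<25) WI-38 cells, plus senescent cells made by 15 Gy ¹³⁷Cs γ-irradiation (1.080 Gy/min). Both cultured at 37 °C, 5% CO2, then given 5 µM test compound or vehicle for 24 h. Lysed in RIPA with EDTA/EGTA and transferred to PVDF. Blocked with 5% nonfat milk/TBST. Probed overnight at 4 °C for OXR1 and β-actin, HRP secondaries, ECL/autoradiography. Quantified as mean ± SEM, n = 3.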

[2] = system: mice; settings: cited from earlier work
[3] = system: ROS production in WI-38 IR-SCs; test: ROS assay with dihydrorhodamine 123, flow cytometry; type: cell-based, Human; settings: […] treatment, DHR 123 30 min
[4] = system: WI-38 IR-SCs; test: Apoptosis assay, Annexin V / propidium iodide flow cytometry; type: cell-based, Human; settings: QVD 10 µM with 49 1 µM, 48 h and 72 h

In the case of `C=C1CCCN(C(=O)/C=C/c2cc(OC)c(OC)c(OC)c2)C1=O` [Compound 47, (E)-3-Methylene-1-(3-(3,4,5-trimethoxyphenyl)acryloyl)piperidin-2-one], the “OXR1 levels (western blot)” value [1] was “selectively reduced the levels of OXR1 in SCs”.

For `C=C1CCN(C(=O)/C=C/c2cc(OC)c(OC)c(OC)c2)C1=O` [Compound 48, (E)-3-Methylene-1-(3-(3,4,5-trimethoxyphenyl)acryloyl)pyrrolidin-2-one], the “OXR1 levels (western blot)” value [1] was “selectively reduced the levels of OXR1 in SCs”.

With `C=C1CCCCN(C(=O)/C=C/c2cc(OC)c(OC)c(OC)c2)C1=O` [Compound 49, (E)-3-Methylene-1-(3-(3,4,5-trimethoxyphenyl)acryloyl)azepan-2-one] the “OXR1 levels (western blot)” value [1] was “selectively reduced the levels of OXR1 in SCs”.

For `COc1cc(/C=C/C(=O)N2CCC=CC2=O)cc(OC)c1OC` [PL, piperlongumine], the “maximum tolerated oral dose” value ([2]; mice, oral) is listed as over 1000 mg/kg, the “effective therapeutic dose for cancer” value ([2]; oral dosing) is listed as at least 2.4 mg/kg and the “ROS levels (DHR 123 fluorescence)” value [3] is listed as “moderate increase of the ROS levels”. For the same compound, the “OXR1 levels (western blot)” value [1] was “abrogated the upregulation of OXR1”.

In the case of `CC(C)[C@H](NC(=O)c1ccc2ccccc2n1)C(=O)N[C@@H](CC(=O)O)C(=O)COc1c(F)cccc1F` [QVD], the “effect of pan-caspase inhibitor on 49-induced apoptosis and death” value [4] was “significantly reduced apoptosis and partially rescued SCs from 49-induced death”.
